The test system of data set [1] is Rattus norvegicus. The data set is described as follows: Toxicity in Sprague-Dawley rat assessed as increase in heart weight at 10 mg/kg for 6 weeks. Type of data set: organism-based. Particulars: in vivo, 1008 h.
Data set [2] deals with Rattus norvegicus. The experiment in a line: Toxicity in Sprague-Dawley rat assessed as reduction in hematocrit level at 10 mg/kg for 4 weeks. Type of data set: organism-based. Conditions: in vivo, 672 h.
Data set [3] relates to Rattus norvegicus. The experiment in a line: Toxicity in Sprague-Dawley rat assessed as increase in plasma volume at 10 mg/kg for 4 weeks by evans blue dye based assay. It is filed as organism-based. Particulars: in vivo, 672 h.
The nature of data set [4]: Apparent permeability from apical to basolateral side in human Caco2 cells at 10 uM after 2 hrs by LC-MS/MS analysis. Particulars: Caco-2. It is filed as ADME, cell-based, Caco-2.
A short description of data set [5]: Efflux ratio of apparent permeability in human Caco2 cells at 10 uM after 2 hrs by LC-MS/MS analysis. Particulars: Caco-2. It is filed as ADME, cell-based, Caco-2.
A short description of data set [6]: Apparent permeability from basolateral to apical side in human Caco2 cells at 10 uM after 2 hrs by LC-MS/MS analysis. Type of data set: ADME, cell-based, Caco-2. Conditions: caco-2, 2 h, 10 µM.
A short description of data set [7]: Aqueous solubility in fasted state simulated intestinal fluid. It is filed as physicochemical.
In data set [8] the target is T1, Peroxisome proliferator-activated receptor delta (Homo sapiens) (UniProt Q03181).
T1 sequence (whole entry): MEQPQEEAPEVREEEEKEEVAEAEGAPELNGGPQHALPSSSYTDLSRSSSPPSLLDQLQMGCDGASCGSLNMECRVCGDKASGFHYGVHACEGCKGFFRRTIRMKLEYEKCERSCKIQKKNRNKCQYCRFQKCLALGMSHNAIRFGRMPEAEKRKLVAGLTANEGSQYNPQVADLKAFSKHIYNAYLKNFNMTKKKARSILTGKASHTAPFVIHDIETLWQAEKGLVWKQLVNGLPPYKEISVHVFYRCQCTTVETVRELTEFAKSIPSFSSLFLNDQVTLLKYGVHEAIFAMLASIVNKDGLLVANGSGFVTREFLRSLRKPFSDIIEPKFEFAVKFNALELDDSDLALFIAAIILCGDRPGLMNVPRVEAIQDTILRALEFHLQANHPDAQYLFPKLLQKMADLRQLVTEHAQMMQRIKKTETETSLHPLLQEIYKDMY
The experiment in a line: Transactivation of human GAL4-fused PPARdelta LBD expressed in African green monkey COS7 cells co-expressing 5Gal4 pGL3 TK Luc after overnight incubation by luciferase reporter gene assay relative to GW501516. It is filed as cell-based. In outline: (§1)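 Cell-based Gal-4 transactivation assay in COS-7 cells transfected with PPARα, PPARδ or PPARγ ligand-binding domain. EC50 and Emax were derived, with Emax as maximum activation in percent of control. EC50s are means of at least two independent experiments performed in triplicate.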

Data set [9] addresses T2, Peroxisome proliferator-activated receptor alpha (Homo sapiens, UniProt Q07869).
T2 sequence (Q07869 whole entry): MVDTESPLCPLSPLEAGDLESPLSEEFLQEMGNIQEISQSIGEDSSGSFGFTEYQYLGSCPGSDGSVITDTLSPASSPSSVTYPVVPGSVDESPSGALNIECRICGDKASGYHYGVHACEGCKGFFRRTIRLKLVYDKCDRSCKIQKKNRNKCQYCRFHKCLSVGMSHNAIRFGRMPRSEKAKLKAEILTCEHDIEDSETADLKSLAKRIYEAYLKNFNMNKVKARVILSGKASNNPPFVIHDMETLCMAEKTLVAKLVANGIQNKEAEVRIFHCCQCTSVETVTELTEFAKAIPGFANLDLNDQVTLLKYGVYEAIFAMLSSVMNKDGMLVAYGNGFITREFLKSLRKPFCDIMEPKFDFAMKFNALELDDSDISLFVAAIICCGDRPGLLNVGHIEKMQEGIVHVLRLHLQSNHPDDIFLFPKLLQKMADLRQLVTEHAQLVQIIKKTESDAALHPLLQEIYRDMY
The experiment in a line: Transactivation of human GAL4-fused PPARalpha LBD expressed in African green monkey COS7 cells co-expressing 5Gal4 pGL3 TK Luc after overnight incubation by luciferase reporter gene assay. Type of data set: cell-based. Summed up:
as §1

The target in data set [10] is T3, Peroxisome proliferator-activated receptor alpha (Homo sapiens) (UniProt Q07869).
T3 sequence (whole entry): T2 sequence (Q07869 whole entry)
The data set is described as follows: Transactivation of human GAL4-fused PPARalpha LBD expressed in African green monkey COS7 cells co-expressing 5Gal4 pGL3 TK Luc after overnight incubation by luciferase reporter gene assay relative to fenofibric acid. Type of data set: cell-based. In outline:
as §1

Data set [11] in a line: AUC (infinity) in C57Bl6 mouse at 10 mg/kg, po administered as single oral dose. Type of data set: ADME, organism-based. Conditions: in vivo. Summed up:
(§2)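 Single oral dose of 10 mg/kg in methyl cellulose vehicle given to C57Bl6 mice. Plasma was sampled over a 24 h period. […]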

Data set [12] can be described thus: Cmax in C57Bl6 mouse at 10 mg/kg, po administered as single oral dose. Type of data set: ADME, organism-based. Particulars: in vivo. In outline:
as §2

Data set [13] has as its target T4, Peroxisome proliferator-activated receptor gamma (Homo sapiens) (UniProt P37231).
T4 sequence (whole entry): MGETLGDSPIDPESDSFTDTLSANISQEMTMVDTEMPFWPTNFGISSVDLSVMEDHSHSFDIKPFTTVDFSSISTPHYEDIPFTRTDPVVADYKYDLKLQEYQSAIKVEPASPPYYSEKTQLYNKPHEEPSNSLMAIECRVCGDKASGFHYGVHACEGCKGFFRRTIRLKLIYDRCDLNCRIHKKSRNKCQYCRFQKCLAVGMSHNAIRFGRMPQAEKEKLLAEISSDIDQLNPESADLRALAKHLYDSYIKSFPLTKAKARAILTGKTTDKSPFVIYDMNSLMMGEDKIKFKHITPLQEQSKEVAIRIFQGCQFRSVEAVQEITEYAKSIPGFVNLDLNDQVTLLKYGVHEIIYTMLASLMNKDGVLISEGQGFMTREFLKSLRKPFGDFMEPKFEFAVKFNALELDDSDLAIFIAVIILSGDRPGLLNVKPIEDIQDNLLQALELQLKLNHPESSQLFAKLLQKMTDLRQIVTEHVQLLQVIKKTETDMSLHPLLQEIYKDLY
The data set is described as follows: Transactivation of human GAL4-fused PPARgamma LBD expressed in African green monkey COS7 cells co-expressing 5Gal4 pGL3 TK Luc after overnight incubation by luciferase reporter gene assay relative to rosiglitazone. Type of data set: cell-based. Summed up: as §1

In data set [14] the target is T5, Peroxisome proliferator-activated receptor gamma (Homo sapiens, UniProt P37231).
T5 sequence (P37231 whole entry): T4 sequence (whole entry)
The experiment in a line: Transactivation of human GAL4-fused PPARgamma LBD expressed in African green monkey COS7 cells co-expressing 5Gal4 pGL3 TK Luc after overnight incubation by luciferase reporter gene assay. Type of data set: cell-based. Summed up: as §1

The nature of data set [15]: Tmax in C57Bl6 mouse at 10 mg/kg, po administered as single oral dose. Conditions: in vivo. It is filed as ADME, organism-based. In outline:
as §2

Data set [16] has as its target T6, Peroxisome proliferator-activated receptor delta (Homo sapiens, UniProt Q03181).
T6 sequence (Q03181 whole entry): T1 sequence (whole entry)
The experiment in a line: Transactivation of human GAL4-fused PPARdelta LBD expressed in African green monkey COS7 cells co-expressing 5Gal4 pGL3 TK Luc after overnight incubation by luciferase reporter gene assay. It is filed as cell-based. In outline: as §1

In data set [17] the test system is Rattus norvegicus. The data set is described as follows: Toxicity in Sprague-Dawley rat assessed as increase in heart weight at 30 mg/kg for 6 weeks. Particulars: in vivo, 1008 h. Type of data set: organism-based.
The test system of data set [18] is Rattus norvegicus. The data set is described as follows: Toxicity in Sprague-Dawley rat assessed as increase in plasma volume at 100 mg/kg for 4 weeks by evans blue dye based assay. Conditions: in vivo, 672 h. It is filed as organism-based. Summed up:
(§3)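 Sprague-Dawley rats were treated at 100 and 1000 mg/kg. Hematocrit and plasma volume were assessed after 4 weeks of treatment and heart weight after 6 weeks. Each was compared with the control group by one-way ANOVA followed by Dunnett's test.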

The test system of data set [19] is Rattus norvegicus. The experiment in a line: Toxicity in Sprague-Dawley rat assessed as increase in heart weight at 100 mg/kg for 6 weeks. It is filed as organism-based. Conditions: in vivo, 1008 h. Summed up:
as §3

The test system of data set [20] is Rattus norvegicus. The data set is described as follows: Toxicity in Sprague-Dawley rat assessed as reduction in hematocrit level at 100 mg/kg for 4 weeks. Type of data set: organism-based. Particulars: in vivo, 672 h. In outline: as §3

Molecules are shown by their SMILES. Values after ≈ are worked out from the molar mass of the structure shown.

On to `CCO[C@@H](Cc1ccc(OCCc2ccc(OS(C)(=O)=O)cc2)cc1)C(=O)O` [TESAGLITAZAR], for which the Activity result in the data set on Rattus norvegicus [1], in the data set with Rattus norvegicus [2] and with Rattus norvegicus [3] was “Toxic” in each case.
Take `CC(=O)CC(c1ccccc1)c1c(O)c2ccccc2oc1=O` (centres undefined) [WARFARIN]: in data set [4], the Papp A→B at 2 h, 10 µM came out at 39.8 ×10⁻⁶ cm/s. In addition, the efflux ratio at 2 h, 10 µM in data set [5] is 0.02. Also, the Papp in [6] was determined as 0.7 ×10⁻⁶ cm/s. For the same compound, the solubility in data set [7] is 56 µM (≈ 17.3 µg/mL).
With `O=C(O)CCCc1cc2cc(Cl)ccc2n1S(=O)(=O)c1ccccc1`, the Emax amounted to 46% in [8], 51% in data set [10] and 46% in data set [13]. Moreover, the EC50 was determined as 956 nM in data set [9], 284 nM in data set [14] and 645 nM in data set [16]. The compound further registered an AUC(0-inf) in data set [11] of 51100 ng·h/mL. The peak level in data set [12] (Cmax) was 11800 ng/mL. Moreover, the Tmax in data set [15] turned out to be 1 h.
For the compound `COc1cccc(S(=O)(=O)n2c(CCCC(=O)O)cc3cc(C(F)(F)F)ccc32)c1`, the figures for the Emax in [8], in data set [10] and in [13] were 28%, 37% and 46%, respectively. The results for the 50% effective concentration (EC50) in data set [9], in data set [14] and in [16] were 1160 nM, 65 nM and 1610 nM, respectively.
For the compound `CN(CCOc1ccc(CC2SC(=O)NC2=O)cc1)c1ccccn1` (centres undefined) [ROSIGLITAZONE], the Activity result in the data set with Rattus norvegicus [17] was “Toxic”.
With `COc1ccc(OC(=O)N(CC(=O)O)Cc2ccc(OCCc3nc(-c4ccccc4)oc3C)cc2)cc1` [MURAGLITAZAR], the Activity entry in the data set on Rattus norvegicus [18], in the data set with Rattus norvegicus [19] and in the data set with Rattus norvegicus [20] was “Toxic” in each case.
On to `COc1cccc(S(=O)(=O)n2c(CCCC(=O)O)cc3cc(Cl)ccc32)c1`, for which the Emax stood at 43% in data set [8], 40% in data set [10] and 48% in [13]. Also, the EC50 in data set [9] is 305 nM; in data set [14], 72 nM; in data set [16] it was 1230 nM.
Consider `Cc1cccc(S(=O)(=O)n2c(CCCC(=O)O)cc3cc(Cl)ccc32)c1`, for which the Emax in data set [8] was determined as 42%; in [10], 59%; in data set [13] it was 46%. In addition, the EC50 in data set [9] is 1250 nM; in data set [14], 75 nM; in data set [16] it was 1350 nM.
Take `O=C(O)CCCc1cc2cc(C(F)(F)F)ccc2n1S(=O)(=O)c1ccc2ncsc2c1`: the results for the Emax in [8], in data set [10] and in data set [13] were 79%, 82% and 70%, respectively. Moreover, the concentration giving a half-maximal response (EC50) in data set [9] was 1620 nM; in [14] it was 147 nM; in [16] it was 1120 nM.

(Values after ChEMBL document CHEMBL4020830, “Design, Synthesis, and Evaluation of a Novel Series of Indole Sulfonamide Peroxisome Proliferator Activated Receptor (PPAR) α/γ/δ Triple Activators: Discovery of Lanifibranor, a New Antifibrotic Clinical Candidate” (J Med Chem, 2018).)
